This note sets out measurements from ChEMBL document CHEMBL3232837, “Synthesis and evaluation of new Hsp90 inhibitors based on a 1,4,5-trisubstituted 1,2,3-triazole scaffold” (J Med Chem, 2014).

Molecules are shown by their SMILES. The source made the active and inactive calls. The calls are words filed in the database; no cut-off is given here.

Series [1] deals with Mus musculus. Nature of the series: In vivo inhibition of HSP90 in human A431 cells overexpressing EGFR xenografted in CD-1 nude mouse assessed as downregulation of AKT protein expression at 5 mg/kg, ip administered as q2d/week for 2 weeks starting 3 days after tumor injection measured at 2 hrs post last dose by Western blot analysis. The conditions noted are these: A-431. More on the design: dose 5 mg/kg. The format is functional, organism-based. In outline:
(§1)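 Nude-mouse s.c. xenografts given i.p. compound from day 3. Tumors excised 2 h (A431) or 6 h (GTL-16) after last dose and homogenized in tissue protein extraction reagent with 10 µg/ml protease inhibitor cocktail. Whole lysates analysed by Western blot with actin as loading control; two tumor samples per group shown.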
On the technique in general: Xenograft models place foreign cells or tissue in a host animal.

Series [2] relates to Mus musculus. Nature of the series: Toxicity in CD-1 nude mouse xenografted with human A431 cells overexpressing EGFR assessed as mortality at 5 mg/kg, ip administered as q2d/week for 2 weeks starting 3 days after tumor injection measured on day 5 post last dose relative to vehicle-treated control. It is filed as organism-based, A-431. The conditions noted are these: in vivo. More on the design: dose 5 mg/kg, route intraperitoneal. In outline:
(§2)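 S.c. right-flank xenografts, 5 × 10^6 cells, in female athymic nude mice 5-6 weeks old. Intraperitoneal dosing in 10 mL/kg from day 3 post-implant. Lethal toxicity counted as deaths in treated mice occurring before the first control mouse died, reported as dead/treated (8 per group). Body weight loss was also tracked from the first treatment day.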

The subject of series [3] is Mus musculus. The series is described as follows: In vivo inhibition of HSP90 in human A431 cells overexpressing EGFR xenografted in CD-1 nude mouse assessed as downregulation of CDK4 protein expression at 5 mg/kg, ip administered as q2d/week for 2 weeks starting 3 days after tumor injection measured at 2 hrs post last dose by Western blot analysis. It is filed as functional, organism-based. More on the design: dose 5 mg/kg. The settings on record: A-431. In outline:
as §1

For series [4], the target named is Heat shock protein HSP 90-beta (Homo sapiens) (UniProt P08238). The series is described as follows: Inhibition of HSP90 in human A431 cells overexpressing EGFR assessed as downregulation of EGFR protein expression after 24 hrs by Western blot analysis. It is filed as cell-based. The conditions noted are these: A-431. The essentials: (§3)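 A431 cells treated 24 h after seeding for 24 h over a concentration range; 17-DMAG 0.2 µM as reference. Cells lysed in RIPA buffer with protease and phosphatase inhibitors, protein measured by Bradford. Equal protein run on SDS-PAGE and blotted to nitrocellulose, then probed for EGFR, Cdk4, Akt, Hsp70 and actin. ECL detection; densitometry normalized to β-actin. Run at least twice.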
Chain of Heat shock protein HSP 90-beta (Homo sapiens) (P08238 whole entry): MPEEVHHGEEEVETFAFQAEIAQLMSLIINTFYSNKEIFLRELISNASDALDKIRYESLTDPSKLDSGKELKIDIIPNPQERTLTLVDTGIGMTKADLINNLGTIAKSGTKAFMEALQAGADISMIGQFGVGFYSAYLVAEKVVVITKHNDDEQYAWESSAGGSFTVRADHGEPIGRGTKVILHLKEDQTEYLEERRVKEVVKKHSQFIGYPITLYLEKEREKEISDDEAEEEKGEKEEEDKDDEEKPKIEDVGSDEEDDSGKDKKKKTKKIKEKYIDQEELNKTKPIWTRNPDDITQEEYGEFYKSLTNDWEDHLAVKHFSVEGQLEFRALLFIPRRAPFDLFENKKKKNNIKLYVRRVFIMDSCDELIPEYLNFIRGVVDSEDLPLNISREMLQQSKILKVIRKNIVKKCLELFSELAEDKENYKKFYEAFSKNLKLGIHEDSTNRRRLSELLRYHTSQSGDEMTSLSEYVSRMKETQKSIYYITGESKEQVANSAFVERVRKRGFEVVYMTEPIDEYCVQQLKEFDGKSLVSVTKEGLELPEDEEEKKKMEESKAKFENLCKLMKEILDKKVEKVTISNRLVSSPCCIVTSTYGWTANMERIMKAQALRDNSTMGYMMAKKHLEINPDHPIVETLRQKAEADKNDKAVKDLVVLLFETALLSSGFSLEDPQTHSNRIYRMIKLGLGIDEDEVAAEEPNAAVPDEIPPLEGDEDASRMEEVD
Background: Immunoblotting shows a protein as a band on a membrane.

For series [5] the target is unchanged. Nature of the series: Inhibition of HSP90 in human A431 cells overexpressing EGFR assessed as downregulation of AKT protein expression after 24 hrs by Western blot analysis. It is filed as cell-based. The settings on record: A-431. The essentials:
as §3

For series [6], the system named is Mus musculus. Nature of the series: In vivo inhibition of HSP90 in human GTL16 cells overexpressing c-Met xenografted in CD-1 nude mouse assessed as downregulation of CDK4 protein expression at 5 mg/kg, ip administered as q2d/week for 2 weeks starting 3 days after tumor injection measured at 6 hrs post last dose by Western blot analysis. It is filed as functional, organism-based. More on the design: dose 5 mg/kg. In outline:
as §1

Series [7] concerns NCI-H460. Nature of the series: Induction of apoptosis in human NCI-H460 cells assessed as cell with hypodiploid DNA content at 2 times IC50 after 24 to 72 hrs by propidium iodide staining-based FACS flow cytometric analysis. The format is functional.
Series [8] concerns Mus musculus. Nature of the series: In vivo inhibition of HSP90 in human A431 cells overexpressing EGFR xenografted in CD-1 nude mouse assessed as induction of HSP70 protein expression at 5 mg/kg, ip administered as q2d/week for 2 weeks starting 3 days after tumor injection measured at 2 hrs post last dose by Western blot analysis. It is filed as functional, organism-based. More on the design: dose 5 mg/kg. The settings on record: A-431. In outline:
as §1

Series [9] concerns Mus musculus. The series is described as follows: In vivo inhibition of HSP90 in human GTL16 cells overexpressing c-Met xenografted in CD-1 nude mouse assessed as downregulation of c-Met protein expression at 5 mg/kg, ip administered as q2d/week for 2 weeks starting 3 days after tumor injection measured at 6 hrs post last dose by Western blot analysis. The format is functional, organism-based. More on the design: dose 5 mg/kg. The essentials: as §1

Series [10] deals with Heat shock protein HSP 90-beta (Homo sapiens) (UniProt P08238). The series is described as follows: Inhibition of HSP90 in human A431 cells overexpressing EGFR assessed as induction of HSP70 protein expression after 24 hrs by Western blot analysis. The settings on record: A-431. It is filed as cell-based. The essentials:
as §3

The subject of series [11] is Mus musculus. Nature of the series: In vivo inhibition of HSP90 in human GTL16 cells overexpressing c-Met xenografted in CD-1 nude mouse assessed as induction of HSP70 protein expression at 5 mg/kg, ip administered as q2d/week for 2 weeks starting 3 days after tumor injection measured at 6 hrs post last dose by Western blot analysis. Also on record: dose 5 mg/kg. The format is functional, organism-based. In outline:
as §1

Series [12] has as its target Heat shock protein HSP 90-beta (Homo sapiens) (UniProt P08238). The series is described as follows: Inhibition of HSP90 in human A431 cells overexpressing EGFR assessed as downregulation of CDK4 protein expression after 24 hrs by Western blot analysis. The format is cell-based. The settings on record: A-431. The essentials: as §3
The test system of series [13] is Mus musculus. The series is described as follows: Toxicity in CD-1 nude mouse xenografted with human GTL16 cells overexpressing c-Met assessed as body weight loss at 5 mg/kg, ip administered as q2d/week for 2 weeks starting 3 days after tumor injection measured on day 5 post last dose relative to vehicle-treated control. It is filed as organism-based. More on the design: dose 5 mg/kg, route intraperitoneal. The conditions noted are these: in vivo. The essentials:
(§4)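 Female athymic nude mice carrying s.c. xenografts, dosed i.p. (mg/10 mL/kg per administration) starting 3 days after tumor injection. BWL% = 100 − (mean BW day x/mean BW day 1 × 100), day 1 being the first treatment day. Maximum BWL% recorded. Lethal toxicity counted as deaths before the first control death.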

Series [14] relates to Mus musculus. Nature of the series: In vivo inhibition of HSP90 in human A431 cells overexpressing EGFR xenografted in CD-1 nude mouse assessed as downregulation of EGFR protein expression at 5 mg/kg, ip administered as q2d/week for 2 weeks starting 3 days after tumor injection measured at 2 hrs post last dose by Western blot analysis. It is filed as functional, organism-based. More on the design: dose 5 mg/kg. The conditions noted are these: A-431. The essentials: as §1

Series [15] deals with Mus musculus. Nature of the series: Toxicity in CD-1 nude mouse xenografted with human A431 cells overexpressing EGFR assessed as body weight loss at 5 mg/kg, ip administered as q2d/week for 2 weeks starting 3 days after tumor injection measured on day 5 post last dose relative to vehicle-treated control. The settings on record: in vivo. It is filed as organism-based, A-431. Also on record: dose 5 mg/kg, route intraperitoneal. The essentials: as §4

Series [16] in a line: Antitumor activity against human GTL16 cells overexpressing c-Met xenografted in CD-1 nude mouse assessed as tumor growth inhibition at 5 mg/kg, ip administered as q2d/week for 2 weeks starting 3 days after tumor injection measured on day 5 post last dose relative to vehicle-treated control. It is filed as functional. The conditions noted are these: GTL 16, ip, route intraperitoneal, read-out: TGI. In outline: (§5)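 Female athymic nude mice, 5-6 weeks old, inoculated s.c. in right flank with 5 × 10^6 exponentially growing tumor cells. Intraperitoneal dosing in 10 mL/kg, starting 3 days post-implant. Tumor volume = d²·D/2 from calipered shortest and longest diameters, measured biweekly. TVI% = 100 − (mean TV treated/mean TV control × 100), scored 5 days after last dose. Mann-Whitney test vs vehicle group; 8 mice per group.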

In series [17] the target is Heat shock protein HSP 90-alpha (Homo sapiens, UniProt P07900). Nature of the series: Displacement of GM-FITC from full-length recombinant human Hsp90-alpha after 4 hrs by fluorescence polarization assay. In general terms: In fluorescence polarisation assays a small probe gives low polarisation when free and higher when bound to something large.
Series [18] in a line: Metabolic stability in human plasma assessed as compound remaining at 5 uM measured at 120 mins by LC/MS analysis. The format is ADME, cell-free. The essentials: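 Compound added to human plasma at 5 µM final and incubated at 37 °C for up to 120 min. Samples quenched in two volumes of chilled acetonitrile and centrifuged at 4 °C. Remaining compound quantified by LC/MS.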

The next series concerns A-431. Nature of the series: Antitumor activity against human A431 cells overexpressing EGFR xenografted in CD-1 nude mouse assessed as tumor growth inhibition at 5 mg/kg, ip administered as q2d/week for 2 weeks starting 3 days after tumor injection measured on day 5 post last dose relative to vehicle-treated control. The format is functional. The conditions noted are these: A-431, ip, route intraperitoneal, read-out: TGI. The essentials: as §5

Series [19] has as its system Mus musculus. Nature of the series: Toxicity in CD-1 nude mouse xenografted with human GTL16 cells overexpressing c-Met assessed as mortality at 5 mg/kg, ip administered as q2d/week for 2 weeks starting 3 days after tumor injection measured on day 5 post last dose relative to vehicle-treated control. It is filed as organism-based. More on the design: dose 5 mg/kg, route intraperitoneal. The conditions noted are these: in vivo. In outline:
as §2

Series [20] has as its system NCI-H460. Nature of the series: Cell cycle arrest in human NCI-H460 cells assessed as accumulation at G2/M phase at 2 times IC50 after 24 to 72 hrs by propidium iodide staining-based FACS flow cytometric analysis. It is filed as functional.
Series [21] has as its system Mus musculus. Nature of the series: In vivo inhibition of HSP90 in human GTL16 cells overexpressing c-Met xenografted in CD-1 nude mouse assessed as downregulation of AKT protein expression at 5 mg/kg, ip administered as q2d/week for 2 weeks starting 3 days after tumor injection measured at 6 hrs post last dose by Western blot analysis. Also on record: dose 5 mg/kg. It is filed as functional, organism-based. In outline:
as §1

Series [22] concerns NCI-H460. Nature of the series: Cytotoxicity against human NCI-H460 cells assessed as growth inhibition after 72 hrs by SRB assay. It is filed as functional, cell-based. The settings on record: NCI-H460, 72 h. The essentials: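 NCI-H460 cells grown in RPMI-1640 with 10% heat-inactivated FBS, seeded at about 10% confluence and allowed 24 h recovery. Exposed to graded drug concentrations or solvent for 72 h. Surviving fraction measured by sulforhodamine B. IC50 is the concentration giving a 50% drop in cell number vs vehicle, from dose-response curve fitting; mean of n=4 with SD.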

For orientation: IC50 means the concentration that inhibits the measured activity by half. As usually defined, the share remaining is what is left of the initial amount, in per cent.

For `CCNC(=O)c1nnn(-c2cc(C(C)C)c(O)cc2O)c1-c1ccc(CN2CCOCC2)cc1`, the inhibition result in the series on Mus musculus [1], with Mus musculus [3], in the series with Mus musculus [6], with Mus musculus [8], with Mus musculus [9] and in the series on Mus musculus [11] was “Active” in each case. Further, the inhibition entry in the series on Mus musculus [14] and in the series with Mus musculus [21] was “Active” each time. Also, the Activity result with Mus musculus [2] and with Mus musculus [19] was “Non-toxic” throughout. Besides, the inhibition result in series [4], in series [5], in series [10] and in series [12] was “Dose-dependent effect” in each case. For the same compound, the outcome in the series with NCI-H460 [7] and in the series on NCI-H460 [20] was Active. In addition, the Imax with Mus musculus [13] worked out at 17%; with Mus musculus [15] it was 1%. The figures for the inhibition in vivo at 5 mg/kg (in series [16]; in the series with A-431) were 42% and 49%, respectively. For the same compound, the figures for the IC50 (in series [17]; in the series on NCI-H460 [22]) were under 5 nM and 4 nM, respectively. For the same compound, in series [18], the share remaining at 2 h, 5 µM was found to be 65%.
